In brackets after ≈: the same amount, converted by molar mass. Several values for one entry are separate records, joined by “and”; a condition that tells them apart may be missing. Equal values may be shown once.
Key:
Test in all cases: Antibacterial screening, broth dilution MIC
Type in all cases: cell-based
[1] = test system: Staphylococcus aureus MRSA (DSM 11822, ICB 25701); details: for Mean MIC ± standard error: MRSA, TSY medium, 20 h at 37 °C, absorbance 600 nm, n=3‐13
Procedure, shortened: (§1)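 Test compound serially diluted from 64 μg/ml, inoculum 2–8×10^5 CFU/ml, duplicate wells. Incubated 20 h at 37 °C, then absorbance read at 600 nm. MIC derived by curve fitting over three independent experiments. Positive controls: linezolid for S. aureus, ciprofloxacin for the others.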

[2] = test system: Pseudomonas aeruginosa PA7 (DSM 24068); details: for Mean MIC ± standard error: P. aeruginosa PA7, MHB medium, 20 h at 37 °C, absorbance 600 nm, n=3‐13
Procedure, shortened: as §1, with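 “Broth microdilution in MHB (21 g/L Müller Hinton, pH 7.4). Test” for “Test”, “amikacin” for “linezolid”, “P. aeruginosa,” for “S. aureus,”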

[3] = test system: Escherichia coli (DSM1116, ATCC 9637); details: E. coli, TSY medium, 20 h at 37 °C, absorbance 600 nm, n=3‐13
Procedure, shortened: as §1

[4] = test system: Acinetobacter baumannii (DSM 30007, ATCC 19606); details: A. baumannii, MHB medium, 20 h at 37 °C, absorbance 600 nm, n=3‐13
Procedure, shortened: as §1, with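 “Broth microdilution in MHB (21 g/L Müller Hinton, pH 7.4). Test” for “Test”, “amikacin” for “linezolid”, “P. aeruginosa,” for “S. aureus,”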

[5] = test system: Enterococcus faecium (DSM 20477, ATCC 19434); details: E. faecium, TSY medium, 20 h at 37 °C, absorbance 600 nm, n=3‐13
Procedure, shortened: as §1

[6] = test system: Klebsiella pneumoniae (DSM 11678, ATCC33495); details: K. pneumoniae, MHB medium, 20 h at 37 °C, absorbance 600 nm, n=3‐13
Procedure, shortened: as §1, with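 “Broth microdilution in MHB (21 g/L Müller Hinton, pH 7.4). Test” for “Test”, “amikacin” for “linezolid”, “P. aeruginosa,” for “S. aureus,”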

Compound	MIC ([1]; Staphylococcus aureus, DSM11822|MRSA, 20 h, read-out: Mean MIC ± standard error) [µM]	Mean MIC ± standard error [2] [µM]	Mean MIC ± standard error [1] [µM]	Mean MIC ± standard error [3] [µM]	Mean MIC ± standard error [4] [µM]	Mean MIC ± standard error [5] [µM]	Mean MIC ± standard error [6]	MIC ([2]; Pseudomonas aeruginosa, DSM24068, 20 h, read-out: Mean MIC ± standard error) [µM]
CC(=O)NC[C@H]1CN(c2ccc(N3CCOCC3)c(F)c2)C(=O)O1 [linezolid, reference compound]	2.8 ± 1 (≈ 0.945 µg/mL)	–	–	–	–	–	–	–
CCn1[c](=[Au-2]([Cl])([Cl])[Cl])n(CC)c2ccccc21 [2 c]	–	>30	1.1 ± 0.0	39.1 ± 25.6	3.5 ± 1.2	4.2 ± 0.0	16.8 µM and 16.8 ± 0.0 µM	–
CCn1[c](=[Au-2][Cl])n(CC)c2ccccc21 [2 b]	–	118.0 ± 43.1	0.8 ± 0.4	39.3 ± 0.0	8.4 ± 2.4	1.2 ± 0.0	65.6 µM and 65.6 ± 32.1 µM	–
NCC[C@H](O)C(=O)N[C@@H]1C[C@H](N)[C@@H](O[C@H]2O[C@H](CN)[C@@H](O)[C@H](O)[C@H]2O)[C@H](O)[C@H]1O[C@H]1O[C@H](CO)[C@@H](O)[C@H](N)[C@H]1O [amikacin, reference compound]	–	–	–	–	–	–	–	6.9 ± 7.3 (≈ 4.04 µg/mL)
CC(=O)OC[C@H]1O[C@@H]([S-])[C@H](OC(C)=O)[C@@H](OC(C)=O)[C@@H]1OC(C)=O.CCP(CC)CC.[Au+] [auranofin, reference compound]	–	>30	<0.2	>30	7.8 ± 7.1	0.6 ± 0.2	>30 µM	–

Source: article PMC9290826 (Chemmedchem, 2021)
